Measured values: ChEMBL document CHEMBL1137660, “Molecular and biochemical characterization of the chromosome-encoded class A beta-lactamase BCL-1 from Bacillus clausii” (Antimicrob Agents Chemother, 2007)
≈ marks a conversion by molar mass, not a printed value.

Assays:
Assay type in all cases: functional
[1] = system: Escherichia coli; assay: Antimicrobial activity against Escherichia coli BL21(DE3) by agar-dilution technique
How it was run: (§1)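 MICs by agar dilution on Mueller-Hinton agar following CLSI recommendations. E. coli DH10B clone carries EcoRI-restricted B. clausii NR DNA in pJIM2246. BL21(DE3) carries blaBCL-1 in pET9a.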

[2] = system: Shouchella clausii; assay: Antimicrobial activity against Bacillus clausii ATCC 21537 by agar-dilution technique
[3] = system: Escherichia coli; assay: Antimicrobial activity against Escherichia coli DH10B by agar-dilution technique; details: K-12 substr. DH10B; how it was run: as §1
[4] = system: Escherichia coli; assay: Antimicrobial activity against Escherichia coli BL21(DE3) carrying pET9a expressing Bacillus clausii beta-lactamase BCL1 by agar-dilution technique in presence of beta-lactamase inhibitor clavulanic acid; how it was run: as §1
[5] = system: Escherichia coli; assay: Antimicrobial activity against Escherichia coli BL21(DE3) by agar-dilution technique in presence of beta-lactamase inhibitor clavulanic acid; how it was run: as §1
[6] = system: Escherichia coli; assay: Antimicrobial activity against Escherichia coli DH10B by agar-dilution technique in presence of beta-lactamase inhibitor clavulanic acid; details: K-12 substr. DH10B; how it was run: as §1
[7] = system: Escherichia coli; assay: Antimicrobial activity against Escherichia coli DH10B carrying pJIM2246 expressing Bacillus clausii NR beta-lactamase BCL1 by agar-dilution technique in presence of beta-lactamase inhibitor clavulanic acid; details: K-12 substr. DH10B; how it was run: as §1
[8] = system: Shouchella clausii; assay: Antimicrobial activity against Bacillus clausii NR expressing beta-lactamase BCL1 by agar-dilution technique
[9] = system: Shouchella clausii; assay: Antimicrobial activity against Bacillus clausii NR expressing beta-lactamase BCL1 by agar-dilution technique in presence of beta-lactamase inhibitor clavulanic acid; how it was run: as §1
[10] = system: Shouchella clausii; assay: Antimicrobial activity against Bacillus clausii ATCC 21537 by agar-dilution technique in presence of beta-lactamase inhibitor clavulanic acid; how it was run: as §1
[11] = system: Escherichia coli; assay: Antimicrobial activity against Escherichia coli DH10B carrying pJIM2246 expressing Bacillus clausii NR beta-lactamase BCL1 by agar-dilution technique; details: K-12 substr. DH10B
[12] = system: Escherichia coli; assay: Antimicrobial activity against Escherichia coli BL21(DE3) carrying pET9a expressing Bacillus clausii beta-lactamase BCL1 by agar-dilution technique
[13] = system: Escherichia coli; assay: Antimicrobial activity against Escherichia coli DH10B carrying pJIM2246 expressing Bacillus clausii NR beta-lactamase BCL1 by agar-dilution technique in presence of beta-lactamase inhibitor Tazobactam; details: K-12 substr. DH10B; how it was run: as §1
[14] = system: Escherichia coli; assay: Antimicrobial activity against Escherichia coli DH10B by agar-dilution technique in presence of beta-lactamase inhibitor Tazobactam; details: K-12 substr. DH10B; how it was run: as §1
[15] = system: Escherichia coli; assay: Antimicrobial activity against Escherichia coli BL21(DE3) carrying pET9a expressing Bacillus clausii beta-lactamase BCL1 by agar-dilution technique in presence of beta-lactamase inhibitor Tazobactam; how it was run: as §1
[16] = system: Escherichia coli; assay: Antimicrobial activity against Escherichia coli BL21(DE3) by agar-dilution technique in presence of beta-lactamase inhibitor Tazobactam; how it was run: as §1
[17] = system: Shouchella clausii; assay: Antimicrobial activity against Bacillus clausii NR expressing beta-lactamase BCL1 by agar-dilution technique in presence of beta-lactamase inhibitor Tazobactam; how it was run: as §1
[18] = system: Shouchella clausii; assay: Antimicrobial activity against Bacillus clausii ATCC 21537 by agar-dilution technique in presence of beta-lactamase inhibitor Tazobactam; how it was run: as §1

| Structure (SMILES) | MIC [1] | MIC [2] | MIC [3] | MIC [8] | MIC [11] | MIC [12] | also measured |
| --- | --- | --- | --- | --- | --- | --- | --- |
| CC1(C)S[C@@H]2[C@H](NC(=O)[C@H](N)c3ccc(O)cc3)C(=O)N2[C@H]1C(=O)O [AMOXICILLIN] | 1 mg/L (≈ 2.74 µM) | 1 mg/L (≈ 2.74 µM) | 8 mg/L (≈ 21.9 µM) | 0.5 mg/L (≈ 1.37 µM) |  |  | MIC [4]: 2 mg/L; MIC [5]: 1 mg/L; MIC [6]: 4 mg/L; MIC [7]: 32 mg/L; MIC [9]: 0.12 mg/L; MIC ([10]; read-out: MIC): 120 mg/L |
| CO[C@@]1(NC(=O)Cc2cccs2)C(=O)N2C(C(=O)O)=C(COC(N)=O)CS[C@@H]21 [CEFOXITIN] | 0.5 mg/L (≈ 1.17 µM) | 16 mg/L (≈ 37.4 µM) | 8 mg/L (≈ 18.7 µM) | 32 mg/L (≈ 74.9 µM) | 16 mg/L (≈ 37.4 µM) | 2 mg/L (≈ 4.68 µM) |  |
| CC(C)(O/N=C(\C(=O)N[C@@H]1C(=O)N2C(C(=O)[O-])=C(C[n+]3ccccc3)CS[C@H]12)c1csc(N)n1)C(=O)O [CEFTAZIDIME] | 0.06 mg/L (≈ 0.11 µM) |  | 0.12 mg/L (≈ 0.22 µM) |  | 0.5 mg/L (≈ 0.915 µM) | 0.12 mg/L (≈ 0.22 µM) | MIC [4]: 0.06 mg/L; MIC [5]: 0.06 mg/L; MIC [6]: 0.12 mg/L; MIC [7]: 0.5 mg/L |
| CO/N=C(\C(=O)N[C@@H]1C(=O)N2C(C(=O)O)=C(COC(N)=O)CS[C@H]12)c1ccco1 [CEFUROXIME] | 0.5 mg/L (≈ 1.18 µM) |  | 8 mg/L (≈ 18.9 µM) |  | 16 mg/L (≈ 37.7 µM) | 2 mg/L (≈ 4.71 µM) |  |
| O=C(Cc1cccs1)N[C@@H]1C(=O)N2C(C(=O)[O-])=C(C[n+]3ccccc3)CS[C@H]12 [CEPHALORIDINE] | 0.06 mg/L (≈ 0.144 µM) |  | 0.12 mg/L (≈ 0.289 µM) |  | 0.12 mg/L (≈ 0.289 µM) | 0.06 mg/L (≈ 0.144 µM) |  |
| CC(=O)OCC1=C(C(=O)O)N2C(=O)[C@@H](NC(=O)Cc3cccs3)[C@H]2SC1 [CEPHALOTHIN] | 1 mg/L (≈ 2.52 µM) | 8 mg/L (≈ 20.2 µM) | 4 mg/L (≈ 10.1 µM) | 8 mg/L (≈ 20.2 µM) | 64 mg/L (≈ 161 µM) | 16 mg/L (≈ 40.4 µM) |  |
| C[C@@H](O)[C@H]1C(=O)N2C(C(=O)O)=C(SCCNC=N)C[C@H]12 [IMIPENEM ANHYDROUS] |  |  |  | 0.25 mg/L (≈ 0.835 µM) |  |  |  |
| CC1(C)S[C@@H]2[C@H](NC(=O)Cc3ccccc3)C(=O)N2[C@H]1C(=O)O [PENICILLIN G] | 2 mg/L (≈ 5.98 µM) | 0.5 mg/L (≈ 1.5 µM) | 32 mg/L (≈ 95.7 µM) | 0.5 mg/L (≈ 1.5 µM) |  |  |  |
| CCN1CCN(C(=O)N[C@@H](C(=O)N[C@@H]2C(=O)N3[C@@H]2SC(C)(C)[C@@H]3C(=O)O)c2ccccc2)C(=O)C1=O [PIPERACILLIN] | 1 mg/L (≈ 1.93 µM) | 16 mg/L (≈ 30.9 µM) | 4 mg/L (≈ 7.73 µM) | 16 mg/L (≈ 30.9 µM) | 8 mg/L (≈ 15.5 µM) | 32 mg/L (≈ 61.8 µM) | MIC [13]: 2 mg/L; MIC [14]: 4 mg/L; MIC [15]: 0.5 mg/L; MIC [16]: 0.5 mg/L; MIC [17]: 8 mg/L; MIC [18]: 8 mg/L |
| CC1(C)S[C@@H]2[C@H](NC(=O)[C@H](C(=O)O)c3ccsc3)C(=O)N2[C@H]1C(=O)O [TICARCILLIN] | 1 mg/L (≈ 2.6 µM) | 8 mg/L (≈ 20.8 µM) | 8 mg/L (≈ 20.8 µM) | 8 mg/L (≈ 20.8 µM) |  |  |  |

Continued by falling MIC [1], values first:

| MIC [1] | MIC [2] | MIC [3] | MIC [8] | MIC [11] | MIC [12] | Structure (SMILES) | also measured |
| --- | --- | --- | --- | --- | --- | --- | --- |
| 0.25 mg/L (≈ 0.48 µM) | 0.25 mg/L (≈ 0.48 µM) | 0.25 mg/L (≈ 0.48 µM) | 64 mg/L (≈ 123 µM) | 0.25 mg/L (≈ 0.48 µM) | 0.25 mg/L (≈ 0.48 µM) | CO[C@@]1(NC(=O)C(C(=O)O)c2ccc(O)cc2)C(=O)N2C(C(=O)O)=C(CSc3nnnn3C)CO[C@@H]21 (some centres not stated) [MOXALACTAM] |  |
| 0.06 mg/L (≈ 0.125 µM) |  |  |  |  |  | CO/N=C(\C(=O)N[C@@H]1C(=O)N2C(C(=O)[O-])=C(C[N+]3(C)CCCC3)CS[C@H]12)c1csc(N)n1 |  |
| 0.06 mg/L (≈ 0.132 µM) | 16 mg/L (≈ 35.1 µM) | 0.06 mg/L (≈ 0.132 µM) | 16 mg/L (≈ 35.1 µM) | 0.12 mg/L (≈ 0.263 µM) | 0.06 mg/L (≈ 0.132 µM) | CO/N=C(\C(=O)N[C@@H]1C(=O)N2C(C(=O)O)=C(COC(C)=O)CS[C@H]12)c1csc(N)n1 [CEFOTAXIME] | MIC [4]: 0.06 mg/L; MIC [5]: 0.06 mg/L; MIC [6]: 0.06 mg/L; MIC [7]: 0.06 mg/L; MIC [9]: 16 mg/L; MIC [10]: 16 mg/L |
| 0.06 mg/L (≈ 0.117 µM) |  | 0.06 mg/L (≈ 0.117 µM) |  | 0.12 mg/L (≈ 0.233 µM) | 0.5 mg/L (≈ 0.972 µM) | CO/N=C(\C(=O)N[C@@H]1C(=O)N2C(C(=O)[O-])=C(C[n+]3cccc4c3CCC4)CS[C@H]12)c1csc(N)n1 [CEFPIROME] | MIC [4]: 0.06 mg/L; MIC [5]: 0.06 mg/L; MIC [6]: 0.06 mg/L; MIC [7]: 0.06 mg/L; MIC [9]: 8 mg/L; MIC [10]: 8 mg/L |
| 0.06 mg/L (≈ 0.108 µM) |  | 0.06 mg/L (≈ 0.108 µM) |  | 0.06 mg/L (≈ 0.108 µM) | 0.06 mg/L (≈ 0.108 µM) | CO/N=C(\C(=O)N[C@@H]1C(=O)N2C(C(=O)O)=C(CSc3nc(=O)c(O)nn3C)CS[C@H]12)c1csc(N)n1 [CEFTRIAXONE] |  |
